# Assays:
# [1] = Inhibition of human testis ACE delta36NJ mutant preincubated for 30 mins followed by Z-FHL substrate addition measured after 15 mins by fluorimetric method
# Outline: (§1)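 Enzyme diluted from frozen stock to 10 nM (Ndom389, line 1) or 5 nM (tACE Δ36NJ, line 2) in 100 mM potassium phosphate pH 8.3, 300 mM NaCl, 10 μM ZnSO4, 1 mg/ml albumin. Compounds (10-fold series 100 μM–1 nM, then 9-point two-fold series) preincubated with enzyme 1:1, 30 min, room temperature. 1 mM Z-FHL added, 40 °C, 15 min. OPA/NaOH derivatisation, HCl quench. Fluorescence ex 360/em 485 nm, triplicate wells. IC50 from activity curves, converted to Ki.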
# [2] = Inhibition of human ACE Ndom389 mutant preincubated for 30 mins followed by Z-FHL substrate addition measured after 15 mins by fluorimetric method; outline: as §1
# Homo sapiens = species on record: Homo sapiens; assay: Selectivity ratio of Ki for human testis ACE delta36NJ mutant to Ki for human ACE Ndom389 mutant
# Outline: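 Ki for each domain calculated from IC50 values obtained by Z-FHL hydrolysis assay (Ndom389 10 nM, tACE Δ36NJ 5 nM; 30 min room temperature preincubation, 15 min at 40 °C, OPA fluorescence ex 360/em 485 nm, triplicate). Ratio of C-domain Ki to N-domain Ki.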
Structure (SMILES),Ki [1],Ki [2],Ratio Ki (Homo sapiens)
C[C@H](N[C@H](C(=O)O)[C@@H]1CCCN1C(=O)[C@@H](N)CC(=O)O)C(=O)N1CCC[C@H]1C(=O)O,961 nM,11.4 nM,83.9
C[C@H](N[C@H](C(=O)O)[C@@H]1CCCN1C(=O)[C@@H](N)CCC(=O)O)C(=O)N1CCC[C@H]1C(=O)O,17.4 nM,9.63 nM,1.81
C[C@H](N[C@H](C(=O)O)[C@@H]1CCCN1C(=O)c1ccccc1)C(=O)N1CCC[C@H]1C(=O)O,0.31 nM,4.45 nM,0.07
C[C@H](N[C@H](C(=O)O)[C@@H]1CCCN1C(=O)c1ccc(C(=O)O)cc1)C(=O)N1CCC[C@H]1C(=O)O,2.29 nM,16.9 nM,0.14
C[C@H](N[C@H](C(=O)O)[C@@H]1CCCN1C(=O)[C@@H](N)Cc1ccccc1)C(=O)N1CCC[C@H]1C(=O)O,168 nM,70.3 nM,2.39
C[C@H](N[C@H](C(=O)O)[C@@H]1CCCN1C(=O)CN)C(=O)N1CCC[C@H]1C(=O)O,44.4 nM,279 nM,0.16
C[C@H](N[C@H](C(=O)O)[C@@H]1CCCN1C(=O)c1ccc(N)cc1)C(=O)N1CCC[C@H]1C(=O)O,0.22 nM,3.37 nM,0.07

# Source: ChEMBL document CHEMBL4028915, “The Design and Development of a Potent and Selective Novel Diprolyl Derivative That Binds to the N-Domain of Angiotensin-I Converting Enzyme” (J Med Chem, 2018)
